# Screens deposited in PubChem BioAssay by several laboratories.
# Shown are actives, neighbours in structure and some others; about 3.6% of the full set was active somewhere.
# UCH37 DUB inh = inhibitors of human deubiquitinating enzyme UCH37. Q9Y5K5. purified proteasome/UCH37, Ub-AMC cleavage fluorescence. inhibition, % (no concentration beside the values). 0.33% of 330,000 active. AID 588478;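 active = mean inhibition over replicate wells above about 20%, limit read from the data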;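 note: 0% = compound-free wells with enzyme and 100% = wells lacking proteasome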
# Target sequence (Q9Y5K5 whole entry, looked up): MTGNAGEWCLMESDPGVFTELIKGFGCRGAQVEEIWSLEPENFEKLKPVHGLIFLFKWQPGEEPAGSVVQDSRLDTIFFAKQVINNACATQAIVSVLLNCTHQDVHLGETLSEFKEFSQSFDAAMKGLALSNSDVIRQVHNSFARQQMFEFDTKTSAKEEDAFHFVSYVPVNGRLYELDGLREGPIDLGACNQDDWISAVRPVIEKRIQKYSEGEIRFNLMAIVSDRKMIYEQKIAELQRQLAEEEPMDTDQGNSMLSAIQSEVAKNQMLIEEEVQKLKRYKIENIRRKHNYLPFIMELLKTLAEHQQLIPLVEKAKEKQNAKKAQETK
#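 system = Proteasome-associated human UCH37 deubiquitinase | amount = 0.15 nM proteasome as dispensed | medium = pH 7.4 Tris-HCl (50 mM) with ovalbumin, ATP-MgCl2, DTT | incubation = 30 min preincubation with enzyme, 25 min cleavage at room temperature | detection = AMC fluorescence 355/460 nm | read-out basis = percent inhibition | controls = no-proteasome and no-compound wells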
# SENP1 inh = inhibitors of human SENP1 SUMO protease catalytic domain; 0.21% of 360,000 active; AID 624204; recombinant SENP1 catalytic domain, CyPet-SUMO1-YPet FRET cleavage; inhibition, % at 10 µM;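 active = inhibition at least 30% at 10 µM, raw YFP signal under a set limit, fluorescence ratio 0.5 to 1.5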;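 note: 0% = enzyme with DMSO and 100% = no enzyme wells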
# Target sequence (Q9P0U3 419-644 limits assumed): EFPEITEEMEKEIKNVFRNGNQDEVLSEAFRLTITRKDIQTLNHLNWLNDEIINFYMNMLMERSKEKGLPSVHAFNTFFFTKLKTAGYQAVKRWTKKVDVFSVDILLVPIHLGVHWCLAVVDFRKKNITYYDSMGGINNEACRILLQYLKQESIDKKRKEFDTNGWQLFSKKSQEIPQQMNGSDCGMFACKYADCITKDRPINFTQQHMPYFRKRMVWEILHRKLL
#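 System: Recombinant human SENP1 catalytic domain, His6-tagged | Incubation: Enzyme reaction for 50 min at room temperature, dark | Medium: Tris pH 8 with BME, BSA, NP40 and catalase | Also added: 25 nM SUMO1 FRET substrate | Compound: 10 µM single point, 0.5% DMSO | Measured by: FRET fluorescence in CFP and YFP emission channels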
# GRIN3A LBD mod = modulates the human NR3A ligand-binding domain. 2.5% of 340,000 active. Tm shift relative to glycine control, % at 25 µM. AID 1259313. NR3A LBD differential scanning fluorimetry, Tm shift; 0% = protein alone, 100% = glycine-bound protein;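 active = melting temperature shift of at least 10% of the positive control shift, at one fixed dose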
# NadD inh = blocks S. aureus nicotinate mononucleotide adenylyltransferase | inhibition, % at 20 µM | AID 602399 | purified NadD enzyme, colorimetric absorbance read-out | 0.78% of 360,000 active; in the data active = inhibition above about 26%
# ATG4B inh = blocks human ATG4B protease cleavage of LC3 substrate | Q9Y4P1 | ATG4B cleavage of LC3-PLA2, NBD-HPC fluorescence, 1 h | inhibition, % at 8.33 µM | 0.51% of 340,000 active | AID 504462; in the data active = inhibition above about 40%
# Active calls of the source: *; / = not tested or not shown.
SMILES,UCH37 DUB inh,SENP1 inh,GRIN3A LBD mod,NadD inh,ATG4B inh
CNC(=S)N(Cc1cccs1)Cc1cc2cc(OC)ccc2[nH]c1=O,-34,-1,1,-3,-12
COc1ccc(C=NNC(=O)c2cc(-c3ccccc3)nc3ccccc23)c(C(=O)O)c1OC,10,/,/,/,/
CCOC(=O)c1sc2ncn(N=CN(C)C)c(=O)c2c1C,-15,/,/,/,/
COCCCn1c(N)c(-c2nc3ccccc3n2C)c2nc3ccccc3nc21,-20,-23,-12,-5,7
CC(=O)Nc1ccc(NC(=O)Nc2ccccc2)cc1,0,0,19*,0,-5
Nc1nnc(CC(=O)NN=Cc2ccccc2OCc2ccc(F)cc2)s1,0,/,/,/,/
Cc1ccc(NCC(=O)NN=Cc2cc(O)ccc2[N+](=O)[O-])cc1,10,/,/,/,/
Cc1ccccc1-c1nc(-c2ccc(NC(=O)c3ccc4c(c3)OCO4)cc2)no1,-1,-3,34*,3,-3
COc1cccc(NC(=O)c2ccc(NC(C)=O)cc2)c1,26*,1,2,-3,-14
Cc1[nH]n(-c2ccccc2)c(=O)c1/C=N/NC(=O)c1ccc(O)cc1O,/,-79,10*,4,-1
O=C(Nc1ccc(-c2csc(Nc3ccc(Cl)cc3)n2)cc1)c1cccc(C(F)(F)F)c1,2,/,34*,/,0
O=C1[C@H](Cc2ccccc2)NCCCC[C@@H](c2ccc(Cl)cc2)N1Cc1ccc(Cl)cc1,1,-2,-19,-6,-10
Cc1cc2[nH]c3c(c[n+](C)c4ccccc34)c2cc1C,-50,-11,-1,13,8
COCc1cc(C)nc(OCC(=O)NN=Cc2ccc(OC)c(OC)c2)c1C#N,5,/,/,/,/
CCOc1ccc(NC(=S)NN=C(C)Cc2ccc(OC)cc2)cc1,1,/,/,/,/
Cc1ccc(CNS(=O)(=O)c2ccc3c(c2)OCCO3)cc1,3,1,16*,-7,-14
CC(=O)Cc1nsc(NC(=O)c2cn(-c3ccccc3)nc2-c2ccc(Br)cc2)n1,1,1,31*,-6,3
CC(=O)Nc1ccc(NC(=O)c2ccc(NC(=O)c3ccccc3)cc2)cc1,-6,-2,28*,17,0
CSc1nc(N)nc(SCC(=O)C(C)(C)C)c1C#N,7,-1,-34,3,-4
O=[N+]([O-])c1ccc(/C=N/Nc2ncc(-c3ccccc3)cn2)cc1,/,-17,-1,0,6
CCOC(=O)c1sc(NC(=O)c2cccc(S(=O)(=O)N3CCN(C)CC3)c2)cc1C,0,0,-8,4,-11
O=C(Nc1ccccn1)C1(c2ccccc2)CCCC1,1,-2,-3,-6,-7
CC1=C(/C=C/C(C)=C/C=C/C(C)=C/C(=O)Nc2ccc(O)cc2)C(C)(C)CCC1,/,3,17*,24,0
Cc1ccc(S(=O)(=O)NN=Cc2cccc(OC3CSC3)c2)cc1,1,/,/,/,/
CSc1nc2nc3c(cn2n1)C(=O)CC(c1ccccc1)C3 (stereo not given),-2,54,0,2,-5
SMILES,UCH37 DUB inh,SENP1 inh,GRIN3A LBD mod,NadD inh,ATG4B inh
O=C1NC[C@H](Cc2ccccc2)N(C[C@H]2CCCN2C[C@H](Cc2ccccc2)N2C[C@H](Cc3ccc(O)cc3)N(CCc3ccccc3)C(=O)C2=O)C1=O,/,1,-3,25,/
CCCN(CCC)c1nc2ccccc2n2c(C)nnc12,0,2,2,-5,-13
O=C(COC(=O)[C@H](Cc1c[nH]c2ccccc12)NC(=O)c1ccc(Cl)cc1)Nc1ccc2c(c1)OCO2,5,-1,20*,3,-12
CCn1cc(C(=O)NCCc2ccc(Cl)cc2)c(=O)c2cc(S(=O)(=O)N(C)C)ccc21,0,1,22*,4,-5
Cn1cccc1/C=C1/SC(=S)N(CC(=O)O)C1=O,23*,-53,1,-1,1
CC(C)NC(=S)NN=C1CCCCC1C1CCCCC1 (stereo not given),4,/,/,/,/
Nc1ccc(NC(=O)c2ccc(C(=O)Nc3ccc(N)cc3)cc2)cc1,/,3,-1,9,3
Oc1ccc(-c2nc(-c3ccc(O)c(O)c3)cs2)cc1,1,1,21*,6,-19
O=C(c1cccs1)N1CCN(c2ncc(C(F)(F)F)cc2Cl)CC1,3,2,11*,-3,10
CCN(CC)Cc1cc(O)c(CN(CC)CC)cc1O,5,46*,-3,31*,-6
COc1ccc(N=c2ssnc2Cl)cc1,6,2,22*,21,-1
Cc1ccc(NC(=O)CN2C(=O)S/C(=C/c3ccc(-c4cccc(C(=O)O)c4)o3)C2=O)cc1,-6,-29,0,21,4
COc1ccc(C(=O)NCC(=O)NN=Cc2ccc([N+](=O)[O-])o2)cc1OC,15,/,/,/,/
COc1ccc(N=NC2=C(O)CC(C)(C)CC2=O)cc1,9,15,0,-8,-6
Cc1ccc(/C=N/NC(=O)c2c[nH]c3ccccc23)o1,/,-1,17*,-2,-13
C=C(CC[C@@H](O)C(C)(C)O)[C@H]1CC[C@]2(C)[C@@H]1CCC1[C@@]3(C)CC[C@H](O)C(C)(C)C3CC[C@]12C (stereo not given in full),/,0,-2,-12,10
O=C(Nc1cccc(S(=O)(=O)c2cccc(NC(=O)c3ccco3)c2)c1)c1ccco1,0,0,35*,-10,1
CCC1Oc2ccccc2N(CC(=O)NC2CCCCC2C)C1=O (stereo not given),2,1,15*,0,9
Cc1cccn2c(=O)c3cc(S(=O)(=O)c4ccccc4)c(=N)n(Cc4cccnc4)c3nc12,-24,-25,-2,17,5
CCOC(=O)N1CCC(N2C(=O)c3ccc(C(=O)Nc4cccc(OC)c4)cc3C2=O)CC1,-8,2,11*,-5,-4
O=C(N/N=C\c1ccc(F)cc1)c1csnn1,/,0,12*,-5,1
O=[N+]([O-])c1ccc(Cl)c2c1C1C=CCC1C(c1ccccn1)N2 (stereo not given),6,5,0,41*,0
N#CCC(=O)NN=Cc1ccc(OS(=O)(=O)c2ccccc2)cc1,1,/,/,/,/
O=C(CSc1ccc(Cl)cc1)Nc1ccc(-c2nc3ccccc3[nH]2)cc1,/,-2,37*,13,-4
CC(=O)Nc1ccc(NC(=O)CSc2nnc(NC(=O)c3ccco3)s2)cc1,3,-1,16*,-2,6
SMILES,UCH37 DUB inh,SENP1 inh,GRIN3A LBD mod,NadD inh,ATG4B inh
CSc1ccc(C=NNC(=O)c2cc(O)cc(O)c2)cc1,-1,/,/,/,/
Cc1ccc2cc(CN(CCN(C)C)C(=O)Nc3ccc(Cl)cc3)c(=O)[nH]c2c1,7,1,11*,-7,2
O=C1/C(=C\c2ccc(O)c(O)c2)SC(=S)N1Cc1ccccc1,8,-26,29*,6,34
O=C(Nc1cccc(C(F)(F)F)c1)N1CCC(c2nc(-c3ccc(F)cc3)no2)CC1,2,-48,21*,-7,9
Cc1ccc(S(=O)(=O)Nc2ccc3nc(C)oc3c2)cc1,/,0,11*,0,8
COc1ccc(C=NNC(=O)c2ccccc2Cl)cc1CSc1nc2ccccc2s1,5,/,/,/,/
COc1ccc(NC(=O)Nc2ccc3oc(C)nc3c2)cc1,2,0,25*,9,-5
NC(=O)c1ccsc1NC(=O)COC(=O)c1ccc(Cl)c(N)c1,-3,-5,23*,6,-10
O=C(NN=Cc1ccc[nH]1)c1cc(-c2cccs2)nc2ccccc12,-5,/,/,/,/
NC(=S)NN=Cc1ccc(-c2cc(Cl)c(Cl)cc2Cl)o1,-19,/,/,/,/
Cc1c(C=NNC(=O)CNc2ccccc2)c2ccccn2c1C(=O)c1ccccc1,1,/,/,/,/
COc1cc(C=NNc2ccnc(=O)[nH]2)ccc1O,12,/,/,/,/
